{"source": "ChEMBL document CHEMBL1145853", "about": "“Design, synthesis, and biological evaluation of cytotoxic 11-alkenylindenoisoquinoline topoisomerase I inhibitors and indenoisoquinoline-camptothecin hybrids” (2003)", "key": {"[1]": {"test_system": "SN12C", "assay": "Cytotoxic concentration against human renal SN12C cell line growth inhibition", "format": "functional"}, "[2]": {"test_system": "MDA-MB-435", "assay": "Cytotoxic concentration against human breast MDA-MB-435 cell line growth inhibition", "format": "functional"}, "[3]": {"biological_target": "T1, DNA topoisomerase 1 (Homo sapiens) (UniProt P11387)", "T1 sequence (whole entry)": "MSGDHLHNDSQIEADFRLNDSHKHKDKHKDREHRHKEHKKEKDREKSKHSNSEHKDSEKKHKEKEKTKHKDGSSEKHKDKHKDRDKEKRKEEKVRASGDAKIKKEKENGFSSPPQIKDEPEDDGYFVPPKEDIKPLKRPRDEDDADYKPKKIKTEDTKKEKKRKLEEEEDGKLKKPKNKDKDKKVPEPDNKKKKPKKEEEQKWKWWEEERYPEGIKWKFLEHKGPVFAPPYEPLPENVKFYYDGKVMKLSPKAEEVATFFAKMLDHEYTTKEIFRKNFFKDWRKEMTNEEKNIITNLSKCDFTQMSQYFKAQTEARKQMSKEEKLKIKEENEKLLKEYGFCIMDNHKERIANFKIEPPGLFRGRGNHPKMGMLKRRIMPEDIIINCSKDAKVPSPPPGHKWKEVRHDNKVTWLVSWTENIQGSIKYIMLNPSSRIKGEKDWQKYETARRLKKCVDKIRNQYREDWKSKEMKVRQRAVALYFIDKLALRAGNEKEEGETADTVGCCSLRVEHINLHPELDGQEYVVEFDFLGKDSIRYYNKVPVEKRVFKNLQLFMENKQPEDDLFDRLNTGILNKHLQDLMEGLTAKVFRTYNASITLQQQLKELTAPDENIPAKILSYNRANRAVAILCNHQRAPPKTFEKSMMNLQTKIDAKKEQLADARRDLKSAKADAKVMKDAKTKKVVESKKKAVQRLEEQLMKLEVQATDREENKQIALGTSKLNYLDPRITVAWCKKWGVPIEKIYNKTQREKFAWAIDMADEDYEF", "assay": "Activity to produce DNA topoisomerase I-mediated DNA cleavage at concentration up to 10 uM; +, indicates weak activity", "summary_of_the_method": "(§1)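 Human recombinant top1, purified from baculovirus, was incubated for 30 min at 22 °C with the drug at up to 10 μM. The substrate was a 161 bp PvuII/HindIII fragment of pBluescript SK(-), 3'-end-labeled at the HindIII site by Klenow fill-in with [α-32P]dGTP, about 50 000 dpm per reaction. Reactions were stopped with SDS (0.5% final) and run on denaturing 16% polyacrylamide/7 M urea gels. Cleavage was scored semiquantitatively.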"}, "[4]": {"test_system": "SF-539", "assay": "Cytotoxic concentration against human CNS SF-539 cell line growth inhibition", "format": "functional"}, "[5]": {"test_system": "UACC-62", "assay": "Cytotoxic concentration against human melanoma UACC-62 cell line growth inhibition", "format": "functional"}, "[6]": {"test_system": "HCT-116", "assay": "Cytotoxic concentration against human colon HCT116 cell line growth inhibition", "format": "functional"}, "[7]": {"test_system": "OVCAR-3", "assay": "Cytotoxic concentration against human ovarian OVCAR-3 cell line growth inhibition", "format": "functional"}, "[8]": {"test_system": "DU-145", "assay": "Cytotoxic concentration against human prostate DU-145 cell line growth inhibition", "format": "functional"}, "[9]": {"test_system": "HOP-62", "assay": "Cytotoxic concentration against human lung HOP-62 cell line growth inhibition", "format": "functional"}, "[10]": {"biological_target": "T1, DNA topoisomerase 1 (Homo sapiens)", "assay": "Activity to produce DNA topoisomerase I-mediated DNA cleavage at concentration up to 10 uM", "summary_of_the_method": "as §1"}, "[11]": {"test_system": "Cancer cell lines", "assay": "Mean graph midpoint for growth inhibition of all human cancer cell lines", "format": "functional"}, "[12]": {"biological_target": "T1, DNA topoisomerase 1 (Homo sapiens)", "assay": "Activity to produce DNA topoisomerase I-mediated DNA cleavage at concentration up to 10 uM; +++, greater activity than the parent compound 2", "summary_of_the_method": "as §1"}}, "data": [{"compound": "COc1cc2c3c(n(C)c(=O)c2cc1OC)-c1cc2c(cc1/C3=C\\CCCCl)OCO2", "values": [{"measurement": "GI50", "setting": "[1]", "result": "> 100", "unit": "µM"}, {"measurement": "GI50", "setting": "[2]", "result": "> 100", "unit": "µM"}, {"measurement": "Activity", "setting": "[3]", "result": "Weak activity"}]}, {"compound": "O=c1c2ccccc2cc2n1Cc1cc3ccccc3nc1-2", "note": "[ROSETTACIN]", "values": [{"measurement": "GI50", "setting": "[4]", "result": 66.7, "unit": "µM"}, {"measurement": "GI50", "setting": "[5]", "result": 97.2, "unit": "µM"}, {"measurement": "GI50", "setting": "[1]", "result": "> 100", "unit": "µM"}, {"measurement": "GI50", "setting": "[6]", "result": 32.7, "unit": "µM"}, {"measurement": "GI50", "setting": "[7]", "result": 39.8, "unit": "µM"}, {"measurement": "GI50", "setting": "[8]", "result": "> 100", "unit": "µM"}, {"measurement": "GI50", "setting": "[9]", "result": 68.2, "unit": "µM"}, {"measurement": "GI50", "setting": "[2]", "result": 41.8, "unit": "µM"}]}, {"compound": "COc1cc2cc3n(c(=O)c2cc1OC)Cc1cc2ccccc2nc1-3", "note": "[DIMETHOXYAROMATHECIN]", "values": [{"measurement": "GI50", "setting": "[4]", "result": "> 100", "unit": "µM"}, {"measurement": "GI50", "setting": "[5]", "result": "> 100", "unit": "µM"}, {"measurement": "GI50", "setting": "[1]", "result": "> 100", "unit": "µM"}, {"measurement": "GI50", "setting": "[6]", "result": 57.3, "unit": "µM"}, {"measurement": "GI50", "setting": "[7]", "result": "> 100", "unit": "µM"}, {"measurement": "GI50", "setting": "[8]", "result": "> 100", "unit": "µM"}, {"measurement": "GI50", "setting": "[9]", "result": "> 100", "unit": "µM"}, {"measurement": "GI50", "setting": "[2]", "result": "> 100", "unit": "µM"}, {"measurement": "Activity", "setting": "[3]", "result": "indicates weak activity"}]}, {"compound": "COc1cc2c3c(n(C)c(=O)c2cc1OC)-c1cc2c(cc1/C3=C\\CCCCBr)OCO2", "values": [{"measurement": "GI50", "setting": "[5]", "result": "> 100", "unit": "µM"}, {"measurement": "GI50", "setting": "[1]", "result": "> 100", "unit": "µM"}, {"measurement": "GI50", "setting": "[7]", "result": "> 100", "unit": "µM"}, {"measurement": "GI50", "setting": "[2]", "result": "> 100", "unit": "µM"}]}, {"compound": "COc1cc2c3c(n(C)c(=O)c2cc1OC)-c1cc2c(cc1/C3=C/CCCI)OCO2", "values": [{"measurement": "GI50", "setting": "[4]", "result": 4.3, "unit": "µM"}, {"measurement": "GI50", "setting": "[5]", "result": 3.5, "unit": "µM"}, {"measurement": "GI50", "setting": "[1]", "result": 8.8, "unit": "µM"}, {"measurement": "GI50", "setting": "[6]", "result": 0.56, "unit": "µM"}, {"measurement": "Activity", "setting": "[10]", "result": 0}, {"measurement": "GI50", "setting": "[7]", "result": 22.8, "unit": "µM"}, {"measurement": "GI50", "setting": "[8]", "result": 28.7, "unit": "µM"}, {"measurement": "GI50", "setting": "[9]", "result": 27.6, "unit": "µM"}, {"measurement": "GI50", "setting": "[2]", "result": 5.2, "unit": "µM"}]}, {"compound": "COc1cc2c3c(n(C)c(=O)c2cc1OC)-c1cc2c(cc1/C3=C/CCCCCBr)OCO2", "values": [{"measurement": "MGM", "setting": "[11]", "result": 7.8, "unit": "µM"}]}, {"compound": "COc1cc2c3c(n(C)c(=O)c2cc1OC)-c1cc2c(cc1/C3=C\\CCCBr)OCO2", "values": [{"measurement": "GI50", "setting": "[4]", "result": 30, "unit": "µM"}, {"measurement": "GI50", "setting": "[5]", "result": 11.4, "unit": "µM"}, {"measurement": "GI50", "setting": "[1]", "result": "> 100", "unit": "µM"}, {"measurement": "GI50", "setting": "[6]", "result": 37.8, "unit": "µM"}, {"measurement": "Activity", "setting": "[10]", "result": 0}, {"measurement": "GI50", "setting": "[7]", "result": 58.1, "unit": "µM"}, {"measurement": "GI50", "setting": "[8]", "result": 67.8, "unit": "µM"}, {"measurement": "GI50", "setting": "[9]", "result": 19.4, "unit": "µM"}, {"measurement": "GI50", "setting": "[2]", "result": "> 100", "unit": "µM"}]}, {"compound": "COc1cc2c3c(n(C)c(=O)c2cc1OC)-c1cc2c(cc1/C3=C/CCN)OCO2", "values": [{"measurement": "Activity", "setting": "[12]", "result": "greater activity than compound 2"}, {"measurement": "GI50", "setting": "[4]", "result": 0.42, "unit": "µM"}, {"measurement": "GI50", "setting": "[5]", "result": 0.2, "unit": "µM"}, {"measurement": "GI50", "setting": "[1]", "result": 0.58, "unit": "µM"}, {"measurement": "GI50", "setting": "[6]", "result": 0.028, "unit": "µM"}, {"measurement": "GI50", "setting": "[7]", "result": 0.56, "unit": "µM"}, {"measurement": "GI50", "setting": "[8]", "result": 0.37, "unit": "µM"}, {"measurement": "GI50", "setting": "[9]", "result": 0.071, "unit": "µM"}, {"measurement": "MGM", "setting": "[11]", "result": 0.34, "unit": "µM"}, {"measurement": "GI50", "setting": "[2]", "result": 1.8, "unit": "µM"}]}, {"compound": "COc1cc2c3c(n(C)c(=O)c2cc1OC)-c1cc2c(cc1C3=O)OCO2", "values": [{"measurement": "GI50", "setting": "[4]", "result": 41, "unit": "µM"}, {"measurement": "GI50", "setting": "[5]", "result": 4.2, "unit": "µM"}, {"measurement": "GI50", "setting": "[1]", "result": 68, "unit": "µM"}, {"measurement": "GI50", "setting": "[6]", "result": 35, "unit": "µM"}, {"measurement": "GI50", "setting": "[8]", "result": 37, "unit": "µM"}, {"measurement": "GI50", "setting": "[9]", "result": 1.3, "unit": "µM"}, {"measurement": "MGM", "setting": "[11]", "result": 20, "unit": "µM"}, {"measurement": "GI50", "setting": "[2]", "result": 96, "unit": "µM"}]}]}
